FLuc stim CS: FLuc activators, initial screening, artefact control for FLuc-dependent activation tests, biochemical, ATPlite luminescence. ATPlite luciferase biochemical, 10 min; 0 = ATP-free wells, 1 = DMSO control. activation factor at 10 µM. Luciferin 4-monooxygenase (Photinus pyralis), P08659. 200,000 tested, under 10 active;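 active means luciferase activation factor, scaled between plate controls, of at least 2 with compound at 10 µM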
Target sequence (P08659 whole entry, looked up): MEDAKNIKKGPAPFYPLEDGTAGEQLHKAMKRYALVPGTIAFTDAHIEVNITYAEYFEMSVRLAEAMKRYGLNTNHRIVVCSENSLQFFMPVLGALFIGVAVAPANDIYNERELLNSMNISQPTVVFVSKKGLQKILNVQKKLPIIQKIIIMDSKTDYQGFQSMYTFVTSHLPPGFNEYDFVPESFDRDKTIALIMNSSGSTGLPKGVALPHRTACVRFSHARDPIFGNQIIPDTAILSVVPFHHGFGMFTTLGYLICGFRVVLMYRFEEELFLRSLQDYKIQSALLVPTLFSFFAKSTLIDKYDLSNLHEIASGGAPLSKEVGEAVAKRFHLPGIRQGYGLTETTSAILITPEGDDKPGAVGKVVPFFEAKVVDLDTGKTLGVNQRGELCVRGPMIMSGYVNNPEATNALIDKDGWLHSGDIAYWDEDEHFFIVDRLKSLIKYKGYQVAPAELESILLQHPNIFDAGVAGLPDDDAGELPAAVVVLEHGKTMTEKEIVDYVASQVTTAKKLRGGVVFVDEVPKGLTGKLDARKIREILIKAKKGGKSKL
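Material: luciferase plus luciferin reagent, cell-free. Medium: PBS buffer for ATP. Also added: ATP substrate, dispensed from a 10.24 µM working solution in PBS. Doses: test compounds dosed from 2 mM stocks in 100% DMSO. Incubation: 10 min post-reagent at room temperature. Technique: light output (luminescence). Read-out basis: luminescence gain marking luciferase activators.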
PPC-1+TRAIL kill: compounds killing PPC-1 cancer cells with TRAIL present, primary screen, TRAIL potentiator project, ATPLite luminescence, uHTS; 220,000 tested, 0.41% active; cell killing (% activity), % at 4 µM or 5 µM; PPC-1 cells + TRAIL, ATPLite viability luminescence;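 active means cell killing above 50% in the first pass at 4 µM, then a duplicate retest at 5 µM averaging 50% or more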;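 further: plate controls were cells with TRAIL plus DMSO for no effect and medium-only wells lacking cells for full effect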
FLuc inhib CS: firefly luciferase enzyme inhibitors, primary screen, artefact control for luciferase-based inhibitor screens, biochemical, luminescence, ATPLite; 200,000 tested, 1.5% active; 10 min; inhibition, % at 10 µM; AID 1006, 2008;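 active means inhibition above about 50% when tested at 10 µM, limit read from the data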
TRAIL sens C8: viability loss with TRAIL in NB7+C8 cells, primary screen, TRAIL sensitizer project, cell-based, ATPlite luminescence | inhibition (viability loss, TRAIL sensitization), % at 10 µM | 360,000 tested, 1% active | AID 624354, 2012;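 active means compounds causing at least 50% loss of cell viability in the single-dose screen, relative to plate controls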
APP 5'UTR act: activators of APP 5'UTR luciferase reporter, primary screen, SH-SY5Y cells; AID 1276, 2008; 190,000 tested, 1% active; activation, % at 2 µM; SH-SY5Y APP 5'UTR luciferase reporter, luminescence; zero percent = DMSO vehicle wells;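 active means activation above a set limit, based on mean plus 3 SD of controls, cut at about 140% in these data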
NF-kB expr up: activators of NF-kB expression in neurons, primary screen, cell-based, HTS | 190,000 tested, 1.6% active | human neuronal cells, NF-kB reporter expression; hits give high values | fold change at 12.5 µM; in the data active means fold change above about 3.3
Starred values were filed as active, the others as inactive; x = no result shown. Compounds with a hit are over-represented: about 2.2% of the library has one in this group of screens.

SMILES	FLuc stim CS	PPC-1+TRAIL kill	FLuc inhib CS	TRAIL sens C8	APP 5'UTR act	NF-kB expr up
O=C(NC(=S)Nc1ccccn1)c1cncc(Br)c1	0.4	12	64*	10	87	1.7
O=C(N/C(=C\c1cccc(Br)c1)C(=O)N1CCCCC1)c1ccco1	x	x	x	7	x	x
C/C(=N\NC(=O)c1cccs1)c1ccc2ccccc2c1	x	x	x	13	x	x
NNC(=O)c1ccc(O)cc1O	1.1	18	-8	-2	35	1.5
C=C(C)CN1CCN(S(=O)(=O)c2ccc(C)c(N(C)S(=O)(=O)c3ccc(C)cc3)c2C)CC1	1	24	-2	3	15	1.1
CCN(CC)C(=O)c1[nH]cnc1C(=O)NCc1ccccc1	x	x	x	-19	x	x
C=CCNc1nc(-c2ccc(OC)cc2OC)cs1	0.9	13	8	-5	50	3.4*
COC(=O)[C@H](CC(C)C)N1Cc2cc(OC)cc(OC)c2-c2ccccc2S1(=O)=O	x	x	x	4	x	x
Nc1nc(N)c(-c2cccc(C(F)(F)F)c2)c(Cc2cccc(C(F)(F)F)c2)n1	x	x	x	78*	x	x
CCCS(=O)(=O)N1CCCC(C(=O)Nc2ccc3c(c2)CCC3)C1 (stereo unspecified)	x	x	x	13	x	x
O=C(N/N=C/C(Cl)=C/c1ccccc1)c1cnccn1	0.4	16	56*	21	8	1.3
CN1CCN(c2ccc(-c3cccc(NC(=O)COc4ccccc4)c3)nn2)CC1	x	x	x	64*	x	x
Oc1cccc(-c2nnc(-c3cccc(O)c3)nn2)c1	x	x	x	88*	x	x
Cc1ccccc1-c1nc(-c2ccc(NC(=O)c3ccc4c(c3)OCO4)cc2)no1	0.9	-3	6	29	13	1.8
COC(=O)c1ccccc1NC(=O)COc1ccccc1[N+](=O)[O-]	1	x	0	2	10	0.73
CC(C)Cc1nc2oc3c(Cl)ncnc3c2c2c1CCC2	1	45	-4	85*	-14	1
O=C(NC(=S)Nc1ccc2c(c1)OCO2)c1ccccc1	0.5	16	47	11	170*	7.3*
O=C(O)c1ccc(Nc2nc(-c3ccccc3)cs2)cc1	0.9	-4	8	5	126	4.7*
CCOc1ccc(/C=C/C(=O)c2ccccc2)cc1OC	0.7	21	28	21	144*	0.96
O=C(O)c1cccnc1SCc1cccc(Br)c1	x	x	x	-12	x	x
Cc1nnsc1C(=O)NC1CCCc2c1cnn2-c1ccc(C(C)(C)C)cc1 (stereo unspecified)	x	x	x	24	x	x
C/C(=N\Nc1nc(C)c(C)s1)c1ccc([N+](=O)[O-])cc1	1	20	1	1	-22	2.1
Cc1ccc(C(=O)NCc2ccc(F)cc2)s1	x	x	x	-14	x	x
Cc1ccc(/C(N)=N/OC(=O)c2ccc(F)cc2)cc1	0.3	9	68*	74*	46	7.9*
CN1CCN(c2ccc3sc(-n4ccc5ccccc54)nc3c2)CC1	x	x	x	68*	x	x
SMILES	FLuc stim CS	PPC-1+TRAIL kill	FLuc inhib CS	TRAIL sens C8	APP 5'UTR act	NF-kB expr up
Cc1ccccc1-c1nnc(-c2cccc3ccccc23)o1	x	x	x	51*	x	x
Cc1ccc(-c2cc(-c3cccs3)[nH]n2)c(O)c1	0.9	11	13	9	119	8.1*
Cc1ccc(Nc2nc(N)nc(-c3oc4ccccc4c3C)n2)cc1	1.1	6	-6	-10	-92	x
c1ccc(OCc2cc(-c3ccccc3)no2)cc1	0.8	16	20	8	59	2
Cc1ccc2ccc(C3C(=O)c4ccccc4C3=O)nc2c1	x	x	x	32	145*	x
COC(=O)c1sc(NC(=S)NC(=O)c2ccccc2F)nc1C	0.5	21	49	48	78	1.3
Cc1ccc(C(=O)COC(=O)c2cc(=O)[nH]c3ccccc23)cc1C	0.4	6	55*	13	-21	2.6
Cc1cc(C)cc(NC(=O)CCc2c(C)nn(-c3ccc(N4CCOCC4)nn3)c2C)c1	x	x	x	-8	x	x
CCc1nc2ccccc2c(C(=O)OCC(=O)Nc2cccc(S(=O)(=O)N3CCOCC3)c2)c1C	1	-2	-4	50*	4	0.31

From PubChem
